Assay results reported in ChEMBL document CHEMBL1629684, “Effects of ravuconazole treatment on parasite load and immune response in dogs experimentally infected with Trypanosoma cruzi” (Antimicrob Agents Chemother, 2010).
Active and inactive are the calls of the source.

Legend:
Trypanosoma cruzi [1] = experiment: Antitrypanosomal activity against Trypanosoma cruzi Berenice-78 infected in mongrel dog assessed as reduction in parasite-induced intrafascicular collagen deposition in right atrium at 7 mg/kg, po BID after 180 days […]; assay type: functional, organism-based; parameters: dose 7 mg/kg; settings: Cardiac atrium
[2] = Half life in mongrel dog; assay type: ADME, organism-based, Canis lupus familiaris; settings: in vivo
Canis familiaris [3] = experiment: Immunostimulatory activity in mongrel dog infected with Trypanosoma cruzi Berenice-78 assessed as reduction in IL10 production in right atrium at 12 mg/kg, po BID after 180 days by semiquantitative RT-PCR; assay type: functional, organism-based; parameters: dose 12 mg/kg; settings: Canis lupus familiaris, Cardiac atrium
Method in brief: (§1)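 Dogs were euthanized 6 months after the end of treatment. RNA was extracted from the right atrium with acid guanidinium thiocyanate-phenol-chloroform. One microgram was DNase treated and reverse transcribed with oligo(dT) for 1 h at 42°C. IFN-γ or IL-10 cDNA was amplified with 1.5 mM MgCl2: 94°C 5 min, n cycles of 94/57/72°C, final extension 72°C 6 min. Expression was scored semiquantitatively against infected untreated and noninfected dogs.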

Canis familiaris [4] = experiment: Immunostimulatory activity in mongrel dog infected with Trypanosoma cruzi Berenice-78 assessed as reduction in INFgamma production in right atrium at 7 mg/kg, po BID after 180 days by semiquantitative RT-PCR; assay type: functional, organism-based; parameters: dose 7 mg/kg; settings: Canis lupus familiaris, Cardiac atrium; method in brief: as §1
Canis familiaris [5] = experiment: Immunostimulatory activity in mongrel dog infected with Trypanosoma cruzi Berenice-78 assessed as reduction in IL10 production in right atrium at 7 mg/kg, po BID after 180 days by semiquantitative RT-PCR; assay type: functional, organism-based; parameters: dose 7 mg/kg; settings: Canis lupus familiaris, Cardiac atrium; method in brief: as §1
[6] = Half life in human; assay type: ADME, organism-based; settings: in vivo
Canis familiaris [7] = experiment: Toxicity in mongrel dog infected with Trypanosoma cruzi Y assessed as weight loss at 12 mg/kg, po BID for 90 days started 12 to 22 days postinfection measured after 1 day; assay type: organism-based, Canis lupus familiaris; parameters: dose 12 mg/kg, route oral; settings: in vivo, 24 h
Method in brief: (§2)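 Body weight gain, in kg, was recorded for infected dogs 1 day and 6 months after the end of oral b.i.d. treatment. Treated animals were compared with infected untreated and noninfected control groups.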

Canis familiaris [8] = experiment: Toxicity in mongrel dog infected with Trypanosoma cruzi Y assessed as weight loss at 7 mg/kg, po BID for 90 days started 12 to 22 days postinfection measured after 6 months; assay type: organism-based, Canis lupus familiaris; parameters: dose 7 mg/kg, route oral; settings: in vivo, 4383 h; method in brief: as §2
Trypanosoma cruzi [9] = experiment: Antimicrobial activity against Trypanosoma cruzi Y infected in mongrel dog assessed as suppression of microbial proliferation at 12 mg/kg, po BID started 12 to 22 days postinfection measured after 1 day; assay type: functional, organism-based; parameters: dose 12 mg/kg
Method in brief: (§3)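 Mongrel dogs, 4 months old, dewormed and vaccinated, were inoculated with 2.0 × 10^3 bloodstream trypomastigotes/kg. Oral b.i.d. (q12h) dosing began 12 to 22 days postinfection, once parasitemia appeared. Dosing ran 90 days at 12 mg/kg and 60 days at 7 mg/kg, with 5 dogs per group. Parasitemia was read by fresh-blood examination of marginal ear vein blood from day 10 of infection until parasites were undetectable.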

Trypanosoma cruzi [10] = experiment: Antimicrobial activity against Trypanosoma cruzi Berenice-78 infected in mongrel dog assessed as suppression of microbial proliferation at 12 mg/kg, po BID started 12 to 22 days postinfection measured after 1 day; assay type: functional, organism-based; parameters: dose 12 mg/kg; method in brief: as §3
Trypanosoma cruzi [11] = experiment: Antimicrobial activity against Trypanosoma cruzi Y infected in mongrel dog assessed as survival of dog at 7 mg/kg, po BID started 12 to 22 days postinfection measured after 1 day; assay type: functional
Method in brief: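 Four-month-old mongrel dogs (five per group) received 2.0 × 10^3 Y or Berenice-78 bloodstream trypomastigotes/kg. Oral dosing began 12–22 days postinfection, when parasitemia was detected by fresh blood examination: 12 mg/kg q12h for 90 days, or 7 mg/kg q12h for 60 days. Ear-vein blood was checked from day 10. Mortality was expressed as the cumulative percentage of dead animals.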

Trypanosoma cruzi [12] = experiment: Antimicrobial activity against Trypanosoma cruzi Y infected in mongrel dog assessed as parasite level in blood of dog at 12 mg/kg, po BID started 12 to 22 days postinfection measured after 6 months by PCR analysis; assay type: functional
Method in brief: (§4)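 Blood PCR for T. cruzi on treated dogs (n = 5 per group) at 1 and 6 months posttreatment. Each reaction took 2 μl blood DNA template in Tris-HCl pH 9.0, 75 mM KCl, 3.5 mM MgCl2 and 0.2 mM dNTPs. Cycling was 95°C 5 min, then 2 cycles annealing at 30°C, 33 cycles at 40°C, and 72°C 5 min. Products were run on 6% polyacrylamide and silver stained. Reported as rate of positive animals.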

Trypanosoma cruzi [13] = experiment: Antimicrobial activity against Trypanosoma cruzi Berenice-78 infected in mongrel dog assessed as parasite level in blood of dog at 12 mg/kg, po BID started 12 to 22 days postinfection measured after 6 months by PCR analysis; assay type: functional; method in brief: as §4
Trypanosoma cruzi [14] = experiment: Antimicrobial activity against Trypanosoma cruzi Berenice-78 infected in mongrel dog assessed as parasite level in blood of dog at 7 mg/kg, po BID started 12 to 22 days postinfection measured after 30 days by PCR analysis; assay type: functional; method in brief: as §4
Canis familiaris [15] = experiment: Immunostimulatory activity in mongrel dog infected with Trypanosoma cruzi Y assessed as production of antibody IgG at 12 mg/kg, po BID for 90 days measured up to 30 days by ELISA; assay type: functional, organism-based; parameters: dose 12 mg/kg; settings: Canis lupus familiaris
Method in brief: (§5)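 Serum was taken before inoculation and then monthly until 6 months posttreatment, and stored at −80°C. ELISA plates were coated with alkaline extract of Y-strain parasites grown to exponential phase in LIT medium. Bound total IgG or IgG2 was detected with peroxidase-labeled anti-dog conjugates and read at 490 nm. Cutoff was the mean absorbance of 10 uninfected dogs plus 2 SD.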

Canis familiaris [16] = experiment: Immunostimulatory activity in mongrel dog infected with Trypanosoma cruzi Y assessed as production of antibody IgG2 at 12 mg/kg, po BID for 90 days measured up to 30 days by ELISA; assay type: functional, organism-based; parameters: dose 12 mg/kg; settings: Canis lupus familiaris; method in brief: as §5
Canis familiaris [17] = experiment: Immunostimulatory activity in mongrel dog infected with Trypanosoma cruzi Y assessed as production of antibody IgG at 7 mg/kg, po BID for 90 days measured up to 30 days by ELISA; assay type: functional, organism-based; parameters: dose 7 mg/kg; settings: Canis lupus familiaris; method in brief: as §5
Canis familiaris [18] = experiment: Immunostimulatory activity in mongrel dog infected with Trypanosoma cruzi Y assessed as production of antibody IgG2 at 7 mg/kg, po BID for 90 days measured up to 30 days by ELISA; assay type: functional, organism-based; parameters: dose 7 mg/kg; settings: Canis lupus familiaris; method in brief: as §5
Canis familiaris [19] = experiment: Immunostimulatory activity in mongrel dog infected with Trypanosoma cruzi Berenice-78 assessed as production of antibody IgG2 at 12 mg/kg, po BID for 90 days measured up to 30 days by ELISA; assay type: functional, organism-based; parameters: dose 12 mg/kg; settings: Canis lupus familiaris; method in brief: as §5
Canis familiaris [20] = experiment: Immunostimulatory activity in mongrel dog infected with Trypanosoma cruzi Berenice-78 assessed as production of antibody IgG at 7 mg/kg, po BID for 90 days measured up to 30 days by ELISA; assay type: functional, organism-based; parameters: dose 7 mg/kg; settings: Canis lupus familiaris; method in brief: as §5
Canis familiaris [21] = experiment: Immunostimulatory activity in mongrel dog infected with Trypanosoma cruzi Berenice-78 assessed as production of antibody IgG2 at 7 mg/kg, po BID for 90 days measured up to 30 days by ELISA; assay type: functional, organism-based; parameters: dose 7 mg/kg; settings: Canis lupus familiaris; method in brief: as §5
Canis familiaris [22] = experiment: Toxicity in mongrel dog infected with Trypanosoma cruzi Y assessed as weight loss at po BID for 90 days started 12 to 22 days postinfection measured after 1 day; settings: in vivo, 24 h
Trypanosoma cruzi [23] = experiment: Antitrypanosomal activity against Trypanosoma cruzi Y infected in mongrel dog assessed as reduction in parasite-induced intrafascicular collagen deposition in right atrium at 12 mg/kg, po BID after 180 days; settings: Cardiac atrium

C[C@@H](c1nc(-c2ccc(C#N)cc2)cs1)[C@](O)(Cn1cncn1)c1ccc(F)cc1F [RAVUCONAZOLE]
Activity (Trypanosoma cruzi [1]): Active | half-life [2]: 8.8 h | Activity (Canis familiaris [3]): Active | Activity (Canis familiaris [4]): Active | Activity (Canis familiaris [5]): Active | half-life [6]: 96 h | Activity (Canis familiaris [7]): Non-toxic | Activity (Canis familiaris [8]): Non-toxic | Activity (Trypanosoma cruzi [9]): Non-toxic | Activity (Trypanosoma cruzi [10]): Non-toxic | Activity (Trypanosoma cruzi [11]): 100% | Activity (Trypanosoma cruzi [12]): 60% | Activity (Trypanosoma cruzi [13]): 80% | Activity (Trypanosoma cruzi [14]): 60% | Activity (Canis familiaris [15]): Active | Activity (Canis familiaris [16]): Active | Activity (Canis familiaris [17]): Active | Activity (Canis familiaris [18]): Active | Activity (Canis familiaris [19]): Active | Activity (Canis familiaris [20]): Active | Activity (Canis familiaris [21]): Active | Activity (Canis familiaris [22]): Non-toxic | Activity (Trypanosoma cruzi [23]): Active
